Test results reported in ChEMBL document CHEMBL3994637, “Broad spectrum anti-infective properties of benzisothiazolones and the parallels in their anti-bacterial and anti-fungal effects” (Bioorg Med Chem Lett, 2017).
In brackets after ≈: the same amount, converted by molar mass.

Assays:
[1] = test system: Trichophyton mentagrophytes; test: Anti-fungal activity against Trichophyton mentagrophytes after 48 hrs by broth microdilution method; assay type: functional
Candida albicans = test: Anti-fungal activity against Candida albicans after 48 hrs by broth microdilution method; assay type: functional
Escherichia coli = test: Antibacterial activity against Escherichia coli ATCC 9637 by broth microdilution method; assay type: functional; details: W
In short: (§1)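 Bacteria were tested by the NCCLS method in Mueller Hinton broth, with gentamicin and norfloxacin as reference drugs.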

Staphylococcus aureus [2] = test: Antibacterial activity against Staphylococcus aureus ATCC 25923 by broth microdilution method; assay type: functional
Staphylococcus aureus [3] = test: Antibacterial activity against gentamicin-resistant Staphylococcus aureus ATCC 33592 by broth microdilution method; assay type: functional
Pseudomonas aeruginosa = test: Antibacterial activity against Pseudomonas aeruginosa ATCC BAA-427 by broth microdilution method; assay type: functional; in short: as §1
Plasmodium falciparum = test: Antimalarial activity against chloroquine-sensitive Plasmodium falciparum 3D7 after 72 hrs by SYBR Green-1 staining based fluorescence assay; assay type: functional; details: 3D7, 72 h
Staphylococcus aureus [4] = test: Antibacterial activity against Staphylococcus aureus ATCC 29213 by broth microdilution method; assay type: functional
Sporothrix schenckii = test: Anti-fungal activity against Sporothrix schenckii after 48 hrs by broth microdilution method; assay type: functional
[5] = Selectivity index, ratio of CC50 for monkey Vero C1008 cells to IC50 for chloroquine-sensitive Plasmodium falciparum 3D7; assay type: toxicity; details: read-out: Ratio CC50/IC50
Candida parapsilosis = test: Anti-fungal activity against Candida parapsilosis ATCC 22019 after 48 hrs by broth microdilution method; assay type: functional; details: Lodderomyces parapsilosis, ATCC 22019, 48 h
Klebsiella pneumoniae = test: Antibacterial activity against Klebsiella pneumoniae ATCC 27736 by broth microdilution method; assay type: functional; in short: as §1
[6] = Cytotoxicity against monkey Vero C1008 cells after 72 hrs by MTT assay; assay type: cell-based; details: chlorocebus sabaeus
Staphylococcus aureus [7] = test: Antibacterial activity against methicillin-resistant Staphylococcus aureus ATCC 700699 by broth microdilution method; assay type: functional; details: Mu50
Cryptococcus neoformans = test: Anti-fungal activity against Cryptococcus neoformans after 48 hrs by broth microdilution method; assay type: functional
Aspergillus fumigatus = test: Anti-fungal activity against Aspergillus fumigatus after 48 hrs by broth microdilution method; assay type: functional

| Compound | MIC [1] [µg/mL] | MIC (Candida albicans) [µg/mL] | MIC (Escherichia coli) [µg/mL] | MIC (Staphylococcus aureus [2]) [µg/mL] | MIC (Staphylococcus aureus [3]) [µg/mL] | MIC (Pseudomonas aeruginosa) [µg/mL] | IC50 (Plasmodium falciparum) [µM] | MIC (Staphylococcus aureus [4]) [µg/mL] | MIC (Sporothrix schenckii) [µg/mL] | selectivity ratio [5] | MIC (Candida parapsilosis) [µg/mL] | MIC (Klebsiella pneumoniae) [µg/mL] | CC50 at 72 h [6] [µM] | MIC (Staphylococcus aureus [7]) [µg/mL] | MIC (Cryptococcus neoformans) [µg/mL] | MIC (Aspergillus fumigatus) [µg/mL] | IC50 (Candida albicans) [µg/mL] | IC50 (Escherichia coli) [µg/mL] | IC50 (Staphylococcus aureus [2]) [µg/mL] | IC50 (Pseudomonas aeruginosa) [µg/mL] | also measured |
| --- | --- | --- | --- | --- | --- | --- | --- | --- | --- | --- | --- | --- | --- | --- | --- | --- | --- | --- | --- | --- | --- |
| O=c1c2ccccc2sn1-c1ccc(Cl)cc1 | 12.5 (≈ 47.8 µM) | 12.5 (≈ 47.8 µM) | > 50 | 6.25 (≈ 23.9 µM) | 6.26 (≈ 23.9 µM) | > 50 | 0.92 | 6.25 (≈ 23.9 µM) | 12.5 (≈ 47.8 µM) | 70.8 | 12.5 (≈ 47.8 µM) | > 50 | 71.7 | 3.12 (≈ 11.9 µM) | 12.5 (≈ 47.8 µM) | 25 (≈ 95.5 µM) | – | – | – | – | – |
| O=c1c2ccccc2sn1-c1ccc(F)cc1 | 12.5 (≈ 51 µM) | 12.5 (≈ 51 µM) | > 50 | 6.25 (≈ 25.5 µM) | 3.12 (≈ 12.7 µM) | > 50 | 0.97 | 3.12 (≈ 12.7 µM) | 12.5 (≈ 51 µM) | 84.4 | 12.5 (≈ 51 µM) | > 50 | 85.4 | 3.12 (≈ 12.7 µM) | 12.5 (≈ 51 µM) | 25 (≈ 102 µM) | – | – | – | – | – |
| O=c1c2ccccc2sn1-c1cccc2ccccc12 | 12.5 (≈ 45.1 µM) | 25 (≈ 90.1 µM) | > 50 | 3.12 (≈ 11.2 µM) | 6.25 (≈ 22.5 µM) | > 50 | 2.64 | 6.25 (≈ 22.5 µM) | 12.5 (≈ 45.1 µM) | 34.4 | 25 (≈ 90.1 µM) | > 50 | 90.8 | 3.12 (≈ 11.2 µM) | 25 (≈ 90.1 µM) | 50 (≈ 180 µM) | – | – | – | – | – |
| O=c1c2ccccc2sn1-c1cccc(F)c1 | 12.5 (≈ 51 µM) | 12.5 (≈ 51 µM) | > 50 | 6.25 (≈ 25.5 µM) | 6.25 (≈ 25.5 µM) | > 50 | > 2 | 12.5 (≈ 51 µM) | 12.5 (≈ 51 µM) | – | 12.5 (≈ 51 µM) | > 50 | – | 6.25 (≈ 25.5 µM) | 12.5 (≈ 51 µM) | 25 (≈ 102 µM) | – | – | – | – | – |
| COc1ccccc1-n1sc2ccccc2c1=O | 2.6 (≈ 10.1 µM) | 7.2 (≈ 28 µM) | > 50 | 2 (≈ 7.77 µM) | – | > 50 | > 2 | 2.4 (≈ 9.33 µM) | 4 (≈ 15.5 µM) | – | 3.2 (≈ 12.4 µM) | > 50 | 24.5 | 1.07 (≈ 4.16 µM) | 3.8 (≈ 14.8 µM) | > 50 | 2.9 (≈ 11.3 µM) | > 50 | 1 (≈ 3.89 µM) | > 50 | IC50 [1]: 0.7 µg/mL (≈ 2.72 µM); IC50 (Staphylococcus aureus [4]): 1.6 µg/mL (≈ 6.22 µM); IC50 (Sporothrix schenckii): 0.6 µg/mL (≈ 2.33 µM); IC50 (Candida parapsilosis): 0.7 µg/mL (≈ 2.72 µM); IC50 (Klebsiella pneumoniae): > 50 µg/mL; IC50 (Cryptococcus neoformans): 0.9 µg/mL (≈ 3.5 µM); IC50 (Aspergillus fumigatus): > 50 µg/mL |
| Cc1ccc(-n2sc3ccccc3c2=O)cc1 | 1.7 (≈ 7.04 µM) | 2.4 (≈ 9.95 µM) | > 50 | 1.07 (≈ 4.43 µM) | – | > 50 | 1.66 | 1 (≈ 4.14 µM) | 1 (≈ 4.14 µM) | 12 | 0.6 (≈ 2.49 µM) | > 50 | 19.9 | 0.75 (≈ 3.11 µM) | 1.5 (≈ 6.22 µM) | 13.3 (≈ 55.1 µM) | 1.3 (≈ 5.39 µM) | > 50 | 0.6 (≈ 2.49 µM) | > 50 | IC50 (Staphylococcus aureus [4]): 0.6 µg/mL (≈ 2.49 µM); IC50 (Sporothrix schenckii): 0.9 µg/mL (≈ 3.73 µM); IC50 (Candida parapsilosis): 0.4 µg/mL (≈ 1.66 µM); IC50 (Klebsiella pneumoniae): > 50 µg/mL; IC50 (Cryptococcus neoformans): 1.2 µg/mL (≈ 4.97 µM); IC50 (Aspergillus fumigatus): 4.1 µg/mL (≈ 17 µM) |
| O=c1c2ccccc2sn1-c1cccc(C(F)(F)F)c1 | 12.5 (≈ 42.3 µM) | 25 (≈ 84.7 µM) | > 50 | 6.25 (≈ 21.2 µM) | 6.25 (≈ 21.2 µM) | > 50 | > 2 | 6.25 (≈ 21.2 µM) | 12.5 (≈ 42.3 µM) | – | 25 (≈ 84.7 µM) | > 50 | – | 6.25 (≈ 21.2 µM) | 12.5 (≈ 42.3 µM) | 25 (≈ 84.7 µM) | – | – | – | – | – |
| COc1ccc(-n2sc3ccccc3c2=O)cc1 | > 50 | 3.5 (≈ 13.6 µM) | > 50 | 1.6 (≈ 6.22 µM) | – | > 50 | > 2 | 1.9 (≈ 7.38 µM) | 0.8 (≈ 3.11 µM) | – | 0.7 (≈ 2.72 µM) | > 50 | 32.6 | 0.73 (≈ 2.84 µM) | 1.1 (≈ 4.27 µM) | 11 (≈ 42.7 µM) | 2.4 (≈ 9.33 µM) | > 50 | 1.5 (≈ 5.83 µM) | > 50 | IC50 [1]: > 50 µg/mL; IC50 (Staphylococcus aureus [4]): 1.2 µg/mL (≈ 4.66 µM); IC50 (Sporothrix schenckii): 0.4 µg/mL (≈ 1.55 µM); IC50 (Candida parapsilosis): 0.6 µg/mL (≈ 2.33 µM); IC50 (Klebsiella pneumoniae): > 50 µg/mL; IC50 (Cryptococcus neoformans): 0.9 µg/mL (≈ 3.5 µM); IC50 (Aspergillus fumigatus): 6.9 µg/mL (≈ 26.8 µM) |
| O=c1c2ccccc2sn1-c1ccccc1 | 0.8 (≈ 3.52 µM) | 3.02 (≈ 13.3 µM) | > 50 | 1.6 (≈ 7.04 µM) | – | > 50 | 0.74 | 2.1 (≈ 9.24 µM) | 1.7 (≈ 7.48 µM) | 26.3 | 0.8 (≈ 3.52 µM) | > 50 | 19.4 | 0.77 (≈ 3.39 µM) | 1.21 (≈ 5.32 µM) | 6.4 (≈ 28.2 µM) | 2.9 (≈ 12.8 µM) | > 50 | 1.1 (≈ 4.84 µM) | > 50 | IC50 [1]: 0.7 µg/mL (≈ 3.08 µM); IC50 (Staphylococcus aureus [4]): 1.6 µg/mL (≈ 7.04 µM); IC50 (Sporothrix schenckii): 0.6 µg/mL (≈ 2.64 µM); IC50 (Candida parapsilosis): 0.7 µg/mL (≈ 3.08 µM); IC50 (Klebsiella pneumoniae): > 50 µg/mL; IC50 (Cryptococcus neoformans): 0.9 µg/mL (≈ 3.96 µM); IC50 (Aspergillus fumigatus): 6.1 µg/mL (≈ 26.8 µM) |
